{
  "source": "ChEMBL document CHEMBL1122742",
  "about": "“Cardiotonic agents. 1. 4,5-Dihydro-6-[4-(1H-imidazol-1-yl)phenyl]-3 (2H)-pyridazinones: novel positive inotropic agents for the treatment of congestive heart failure” (J Med Chem, 1984)",
  "key": {"Canis familiaris [1]": {"system": "Canis familiaris", "assay": "Positive inotropic effect (increased myocardial contractility) in anesthetized dogs at 0.001-0.10 mg/kg intravenous administration, range 10.5-148.5"}, "Canis familiaris [2]": {"system": "Canis familiaris", "assay": "Positive inotropic effect (reduced mean aortic blood pressure) in anesthetized dogs at 0.001-1.0 mg/kg intravenous administration", "format": "functional, Canis lupus familiaris, Artery", "summary_of_the_method": "(§1)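 Anesthetized dogs were given increasing intravenous half-log doses within 0.001–1.0 mg/kg. Heart rate, aortic blood pressure and dP/dtmax were recorded simultaneously. Changes are expressed as percent of control, with mean ± error at each dose.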"}, "Canis familiaris [3]": {"system": "Canis familiaris", "assay": "Positive inotropic effect (increase in heart rate) in chronically instrumented conscious dogs at 0.1 mg/kg oral administration for 6 hours"}, "Canis familiaris [4]": {"system": "Canis familiaris", "assay": "Positive inotropic effect (increase in heart rate) in anesthetized dogs at 0.001-1.0 mg/kg intravenous administration, range is 2.5-43.8", "format": "functional, Canis lupus familiaris", "summary_of_the_method": "as §1"}, "Canis familiaris [5]": {"system": "Canis familiaris", "assay": "Positive inotropic effect (increased myocardial contractility) in chronically instrumented conscious dogs at 0.1 mg/kg oral administration for 6 hours"}, "Canis familiaris [6]": {"system": "Canis familiaris", "assay": "Positive inotropic activity in anesthetized dogs", "format": "functional", "settings": "Canis lupus familiaris", "summary_of_the_method": "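Anesthetized dogs received increasing intravenous half-log doses across 0.001–1.0 mg/kg. dP/dtmax was recorded while heart rate and aortic pressure were monitored. ED50 was taken from the linear part of each animal's dose–response curve by least squares, then averaged as mean and SEM.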"}, "Canis familiaris [7]": {"system": "Canis familiaris", "assay": "Positive inotropic effect (increased myocardial contractility) in anesthetized dogs at 0.01-1.0 mg/kg intravenous administration, range 10.2-146.7"}, "Canis familiaris [8]": {"system": "Canis familiaris", "assay": "Positive inotropic effect (increase in heart rate) in chronically instrumented conscious dogs at 1.0 mg/kg oral administration for 6 hours", "format": "functional, Canis lupus familiaris"}, "Canis familiaris [9]": {"system": "Canis familiaris", "assay": "Positive inotropic effect (increase in heart rate) in anesthetized dogs at 0.001-1.0 mg/kg intravenous administration, range is 1.2-33.8", "format": "functional, Canis lupus familiaris", "summary_of_the_method": "as §1"}, "Canis familiaris [10]": {"system": "Canis familiaris", "assay": "Positive inotropic effect (increased myocardial contractility) in chronically instrumented conscious dogs at 1.0 mg/kg oral administration for 6 hours", "format": "functional, Canis lupus familiaris"}, "Bos taurus": {"species_on_record": "Bos taurus", "assay": "Percent inhibition of crude bovine cardiac phosphodiesterase at 190 uM"}, "Canis familiaris [11]": {"system": "Canis familiaris", "assay": "Positive inotropic effect (reduced mean aortic blood pressure) in anesthetized dogs at 0.001-1.0 mg/kg intravenous administration, range 0.7-22.4", "format": "functional, Canis lupus familiaris, Artery", "summary_of_the_method": "as §1"}},
  "note": "“And” between values parts separate entries of the source, which are not always exact repeats. Equal values may be shown once.",
  "data": [
    {"smiles": "CC1CC(O)=NN=C1c1ccc(-n2ccnc2)cc1", "note": "(configuration not stated) [CI-930]", "values": [
      {"measurement": "dP/dt max", "setting": "Canis familiaris [1]", "result": 10.5},
      {"measurement": "Blood pressure", "setting": "Canis familiaris [2]", "result": "19 and 7.4"},
      {"measurement": "Heart rate", "setting": "Canis familiaris [3]", "result": 41.6},
      {"measurement": "Heart rate", "setting": "Canis familiaris [4]", "result": 2.5},
      {"measurement": "dP/dt max", "setting": "Canis familiaris [5]", "result": 50.2},
      {"measurement": "ED50", "setting": "Canis familiaris [6]", "result": 0.013, "unit": "mg/kg"}
    ]},
    {"smiles": "CSc1ccc(C(=O)c2[nH]c(=O)[nH]c2C)cc1", "note": "[ENOXIMONE]", "values": [
      {"measurement": "ED50", "setting": "Canis familiaris [6]", "result": 0.283, "unit": "mg/kg"}
    ]},
    {"smiles": "O=C1CCC(c2ccc(-n3ccnc3)cc2)=NN1", "note": "[IMAZODAN]", "values": [
      {"measurement": "dP/dt max", "setting": "Canis familiaris [7]", "result": 10.2},
      {"measurement": "Heart rate", "setting": "Canis familiaris [8]", "result": 48.1},
      {"measurement": "Heart rate", "setting": "Canis familiaris [9]", "result": 0},
      {"measurement": "dP/dt max", "setting": "Canis familiaris [10]", "result": 42.6},
      {"measurement": "inhibition", "setting": "Bos taurus", "result": 50, "unit": "%"},
      {"measurement": "Blood pressure", "setting": "Canis familiaris [11]", "result": 0.7},
      {"measurement": "ED50", "setting": "Canis familiaris [6]", "result": 0.045, "unit": "mg/kg"}
    ]},
    {"smiles": "Nc1cc(-c2ccncc2)c[nH]c1=O", "note": "[INAMRINONE]", "values": [
      {"measurement": "ED50", "setting": "Canis familiaris [6]", "result": 0.389, "unit": "mg/kg"}
    ]},
    {"smiles": "Cc1[nH]c(=O)c(C#N)cc1-c1ccncc1", "note": "[MILRINONE]", "values": [
      {"measurement": "ED50", "setting": "Canis familiaris [6]", "result": 0.037, "unit": "mg/kg"}
    ]},
    {"smiles": "COc1cc([S+](C)[O-])ccc1-c1nc2cccnc2[nH]1", "note": "(configuration not stated) [SULMAZOLE]", "values": [
      {"measurement": "ED50", "setting": "Canis familiaris [6]", "result": 0.435, "unit": "mg/kg"}
    ]}
  ]
}
